Results as given in ChEMBL document CHEMBL2062460, “Disubstituted thiourea derivatives and their activity on CNS: synthesis and biological evaluation” (Eur J Med Chem, 2012).
≈ marks a conversion by molar mass, not a printed value. Calls of active or inactive are those of the source. The calls are words filed in the database; no cut-off is given here.

Tests used:
Staphylococcus aureus [1] = assay: Antibacterial activity against methicillin-resistant Staphylococcus aureus clinical isolate 357/09 after 18 hrs by twofold serial agar dilution technique; assay type: functional; details: clinical isolate 357/09, 18 h
Method in brief: (§1)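 Clinical isolates came from patients in Warsaw Medical University Hospitals and were classed as methicillin-susceptible or -resistant. MIC was determined by twofold serial agar dilution on Mueller–Hinton II agar (CLSI), 3.125–400 µg/mL in agar, with compounds in methanol or DMSO. Inoculum was 10^4 CFU/mL and plates were read after 18 h at 35 °C.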

Escherichia coli [2] = assay: Antibacterial activity against Escherichia coli ATCC 25922 at 400 ug/disc after 18 hrs by disc diffusion method; assay type: functional, organism-based
Method in brief: (§2)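 Disc diffusion per CLSI on Mueller–Hinton II agar; 9 mm paper discs loaded from methanol or DMSO solutions to 400 µg per disc, dried; growth inhibition zone diameter read after 18 h at 35 °C.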

Staphylococcus aureus [3] = assay: Antibacterial activity against methicillin-susceptible Staphylococcus aureus clinical isolate 261/08 after 18 hrs by twofold serial agar dilution technique; assay type: functional; details: clinical isolate 261/08, 18 h; method in brief: as §1
[4] = test system: Human immunodeficiency virus 1; assay: Antiviral activity against HIV1 infected in human MT4 cells assessed as virus-induced cytopathogenicity after 4 days by MTT assay; assay type: functional, organism-based; details: Human immunodeficiency virus 1, MT4, 96 h
Micrococcus luteus = assay: Antibacterial activity against Micrococcus luteus ATCC 10240 at 400 ug/disc after 18 hrs by disc diffusion method; assay type: functional; details: ATCC 10240, 18 h, read-out: DIZ; method in brief: as §2
[5] = test system: Staphylococcus epidermidis; assay: Antibacterial activity against Staphylococcus epidermidis ATCC 12228 at 400 ug/disc after 18 hrs by disc diffusion method; assay type: functional; details: ATCC 12228, 18 h, read-out: DIZ; method in brief: as §2
[6] = Cytotoxicity against human MT4 cells after 96 hrs by MTT assay; assay type: cell-based
Staphylococcus aureus [7] = assay: Antibacterial activity against Staphylococcus aureus ATCC 29213 at 400 ug/disc after 18 hrs by disc diffusion method; assay type: functional; details: ATCC 29213, 18 h, read-out: DIZ; method in brief: as §2
Staphylococcus aureus [8] = assay: Antibacterial activity against methicillin-resistant Staphylococcus aureus clinical isolate 275/08 after 18 hrs by twofold serial agar dilution technique; assay type: functional; details: clinical isolate 275/08, 18 h; method in brief: as §1
Staphylococcus aureus [9] = assay: Antibacterial activity against Staphylococcus aureus ATCC 29213 after 18 hrs by twofold serial agar dilution technique; assay type: functional; details: ATCC 29213, 18 h
Method in brief: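 Twofold serial agar dilution on Mueller–Hinton II agar, following CLSI guidelines. Compounds were dissolved in methanol or DMSO and tested at final agar concentrations of 3.125–400 µg/mL. Final inoculum was 10^4 CFU/mL.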

[10] = test system: Staphylococcus epidermidis; assay: Antibacterial activity against methicillin-resistant Staphylococcus epidermidis clinical isolate 318/08 after 18 hrs by twofold serial agar dilution technique; assay type: functional; details: clinical isolate 318/08, 18 h; method in brief: as §1
Candida parapsilosis = assay: Antifungal activity against Candida parapsilosis ATCC 22019 at 400 ug/disc after 18 hrs by disc diffusion method; assay type: functional, organism-based
Method in brief: (§3)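 Yeasts tested by disc diffusion (CLSI) on RPMI agar with 2% glucose; 9 mm paper discs bearing 400 µg compound from methanol or DMSO solution; inhibition zone diameter read after 18 h at 35 °C.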

Staphylococcus aureus [11] = assay: Antibacterial activity against methicillin-resistant Staphylococcus aureus clinical isolate 329/08 after 18 hrs by twofold serial agar dilution technique; assay type: functional; details: clinical isolate 329/08, 18 h; method in brief: as §1
[12] = test system: Staphylococcus epidermidis; assay: Antibacterial activity against methicillin-resistant Staphylococcus epidermidis clinical isolate 343/09 after 18 hrs by twofold serial agar dilution technique; assay type: functional; details: clinical isolate 343/09, 18 h; method in brief: as §1
Staphylococcus aureus [13] = assay: Antibacterial activity against methicillin-susceptible Staphylococcus aureus clinical isolate 267/08 after 18 hrs by twofold serial agar dilution technique; assay type: functional; details: clinical isolate 267/08, 18 h; method in brief: as §1
Escherichia coli [14] = assay: Antibacterial activity against Escherichia coli NCTC 8196 at 400 ug/disc after 18 hrs by disc diffusion method; assay type: functional, organism-based; method in brief: as §2
Staphylococcus aureus [15] = assay: Antibacterial activity against methicillin-susceptible Staphylococcus aureus clinical isolate 268/08 after 18 hrs by twofold serial agar dilution technique; assay type: functional; details: clinical isolate 268/08, 18 h; method in brief: as §1
Candida albicans = assay: Antifungal activity against Candida albicans ATCC 90028 at 400 ug/disc after 18 hrs by disc diffusion method; assay type: functional, organism-based; method in brief: as §3
Enterococcus hirae = assay: Antibacterial activity against Enterococcus hirae ATCC 10541 at 400 ug/disc after 18 hrs by disc diffusion method; assay type: functional; details: for zone of inhibition at 400 µg/disc: ATCC 10541, 18 h, read-out: DIZ; method in brief: as §2
[16] = test system: Staphylococcus epidermidis; assay: Antibacterial activity against methicillin-resistant Staphylococcus epidermidis clinical isolate 315/08 after 18 hrs by twofold serial agar dilution technique; assay type: functional; details: clinical isolate 315/08, 18 h; method in brief: as §1
Escherichia coli [17] = assay: Antibacterial activity against Escherichia coli ATCC 10538 at 400 ug/disc after 18 hrs by disc diffusion method; assay type: functional, organism-based; method in brief: as §2
Staphylococcus aureus [18] = assay: Antibacterial activity against methicillin-susceptible Staphylococcus aureus clinical isolate 369/09 after 18 hrs by twofold serial agar dilution technique; assay type: functional; details: clinical isolate 369/09, 18 h; method in brief: as §1
[19] = test system: Staphylococcus epidermidis; assay: Antibacterial activity against methicillin-resistant Staphylococcus epidermidis clinical isolate 317/08 after 18 hrs by twofold serial agar dilution technique; assay type: functional; details: clinical isolate 317/08, 18 h; method in brief: as §1
Bacillus cereus = assay: Antibacterial activity against Bacillus cereus ATCC 11778 after 18 hrs by twofold serial agar dilution technique; assay type: functional; details: ATCC 11778, 18 h
Staphylococcus aureus [20] = assay: Antibacterial activity against methicillin-resistant Staphylococcus aureus clinical isolate 325/09 after 18 hrs by twofold serial agar dilution technique; assay type: functional; details: clinical isolate 325/09, 18 h; method in brief: as §1
Staphylococcus aureus [21] = assay: Antibacterial activity against methicillin-susceptible Staphylococcus aureus clinical isolate 256/08 after 18 hrs by twofold serial agar dilution technique; assay type: functional; details: clinical isolate 256/08, 18 h; method in brief: as §1

S=C(Nc1nc[nH]n1)Nc1ccccc1Br
MIC (Staphylococcus aureus [1]): 50 µg/mL (≈ 168 µM) | diameter of the inhibition zone (DIZ) (Escherichia coli [2]): inactive | MIC (Staphylococcus aureus [3]): 50 µg/mL (≈ 168 µM) | EC50 [4]: > 100 µM | zone of inhibition at 400 µg/disc (Micrococcus luteus): 15 mm | zone of inhibition at 400 µg/disc [5]: 12 mm | CC50 at 96 h [6]: > 100 µM | zone of inhibition at 400 µg/disc (Staphylococcus aureus [7]): 12 mm | MIC (Staphylococcus aureus [8]): 100 µg/mL (≈ 335 µM) | MIC (Staphylococcus aureus [9]): 50 µg/mL (≈ 168 µM) | MIC [10]: 50 µg/mL (≈ 168 µM) | diameter of the inhibition zone (DIZ) (Candida parapsilosis): inactive | MIC (Staphylococcus aureus [11]): 50 µg/mL (≈ 168 µM) | MIC [12]: 50 µg/mL (≈ 168 µM) | MIC (Staphylococcus aureus [13]): 50 µg/mL (≈ 168 µM) | diameter of the inhibition zone (DIZ) (Escherichia coli [14]): inactive | MIC (Staphylococcus aureus [15]): 50 µg/mL (≈ 168 µM) | diameter of the inhibition zone (DIZ) (Candida albicans): inactive | zone of inhibition at 400 µg/disc (Enterococcus hirae): 13 mm | MIC [16]: 100 µg/mL (≈ 335 µM) | diameter of the inhibition zone (DIZ) (Escherichia coli [17]): inactive | MIC (Staphylococcus aureus [18]): 50 µg/mL (≈ 168 µM) | MIC [19]: 100 µg/mL (≈ 335 µM) | MIC (Bacillus cereus): 25 µg/mL (≈ 83.8 µM) | MIC (Staphylococcus aureus [20]): 50 µg/mL (≈ 168 µM) | MIC (Staphylococcus aureus [21]): 50 µg/mL (≈ 168 µM)

S=C(Nc1ccccc1)Nc1nc[nH]n1
MIC (Staphylococcus aureus [1]): 50 µg/mL (≈ 228 µM) | diameter of the inhibition zone (DIZ) (Escherichia coli [2]): inactive | MIC (Staphylococcus aureus [3]): 50 µg/mL (≈ 228 µM) | EC50 [4]: > 100 µM | zone of inhibition at 400 µg/disc (Micrococcus luteus): 12 mm | zone of inhibition at 400 µg/disc [5]: 12 mm | CC50 at 96 h [6]: > 100 µM | zone of inhibition at 400 µg/disc (Staphylococcus aureus [7]): 11 mm | MIC (Staphylococcus aureus [8]): 100 µg/mL (≈ 456 µM) | MIC (Staphylococcus aureus [9]): 100 µg/mL (≈ 456 µM) | MIC [10]: 50 µg/mL (≈ 228 µM) | diameter of the inhibition zone (DIZ) (Candida parapsilosis): inactive | MIC (Staphylococcus aureus [11]): 50 µg/mL (≈ 228 µM) | MIC [12]: 50 µg/mL (≈ 228 µM) | MIC (Staphylococcus aureus [13]): 50 µg/mL (≈ 228 µM) | diameter of the inhibition zone (DIZ) (Escherichia coli [14]): inactive | MIC (Staphylococcus aureus [15]): 50 µg/mL (≈ 228 µM) | diameter of the inhibition zone (DIZ) (Candida albicans): inactive | diameter of the inhibition zone (DIZ) (Enterococcus hirae): inactive | MIC [16]: 100 µg/mL (≈ 456 µM) | diameter of the inhibition zone (DIZ) (Escherichia coli [17]): inactive | MIC (Staphylococcus aureus [18]): 50 µg/mL (≈ 228 µM) | MIC [19]: 100 µg/mL (≈ 456 µM) | MIC (Bacillus cereus): 100 µg/mL (≈ 456 µM) | MIC (Staphylococcus aureus [20]): 50 µg/mL (≈ 228 µM) | MIC (Staphylococcus aureus [21]): 50 µg/mL (≈ 228 µM)

Fc1ccc(NC(=S)Nc2nc[nH]n2)cc1
MIC (Staphylococcus aureus [1]): 50 µg/mL (≈ 211 µM) | diameter of the inhibition zone (DIZ) (Escherichia coli [2]): inactive | MIC (Staphylococcus aureus [3]): 50 µg/mL (≈ 211 µM) | EC50 [4]: > 100 µM | zone of inhibition at 400 µg/disc (Micrococcus luteus): 23 mm | zone of inhibition at 400 µg/disc [5]: 16 mm | CC50 at 96 h [6]: > 100 µM | zone of inhibition at 400 µg/disc (Staphylococcus aureus [7]): 11 mm | MIC (Staphylococcus aureus [8]): 100 µg/mL (≈ 421 µM) | MIC (Staphylococcus aureus [9]): 25 µg/mL (≈ 105 µM) | MIC [10]: 50 µg/mL (≈ 211 µM) | diameter of the inhibition zone (DIZ) (Candida parapsilosis): inactive | MIC (Staphylococcus aureus [11]): 50 µg/mL (≈ 211 µM) | MIC [12]: 50 µg/mL (≈ 211 µM) | MIC (Staphylococcus aureus [13]): 50 µg/mL (≈ 211 µM) | diameter of the inhibition zone (DIZ) (Escherichia coli [14]): inactive | MIC (Staphylococcus aureus [15]): 100 µg/mL (≈ 421 µM) | diameter of the inhibition zone (DIZ) (Candida albicans): inactive | zone of inhibition at 400 µg/disc (Enterococcus hirae): 11 mm | MIC [16]: 50 µg/mL (≈ 211 µM) | diameter of the inhibition zone (DIZ) (Escherichia coli [17]): inactive | MIC (Staphylococcus aureus [18]): 50 µg/mL (≈ 211 µM) | MIC [19]: 50 µg/mL (≈ 211 µM) | MIC (Bacillus cereus): 6.25 µg/mL (≈ 26.3 µM) | MIC (Staphylococcus aureus [20]): 50 µg/mL (≈ 211 µM) | MIC (Staphylococcus aureus [21]): 50 µg/mL (≈ 211 µM)

S=C(Nc1ccc(Br)cc1)Nc1nc[nH]n1
MIC (Staphylococcus aureus [1]): 50 µg/mL (≈ 168 µM) | diameter of the inhibition zone (DIZ) (Escherichia coli [2]): inactive | MIC (Staphylococcus aureus [3]): 25 µg/mL (≈ 83.8 µM) | EC50 [4]: > 100 µM | zone of inhibition at 400 µg/disc (Micrococcus luteus): 29 mm | zone of inhibition at 400 µg/disc [5]: 16 mm | CC50 at 96 h [6]: > 100 µM | zone of inhibition at 400 µg/disc (Staphylococcus aureus [7]): 16 mm | MIC (Staphylococcus aureus [8]): 100 µg/mL (≈ 335 µM) | MIC (Staphylococcus aureus [9]): 25 µg/mL (≈ 83.8 µM) | MIC [10]: 25 µg/mL (≈ 83.8 µM) | diameter of the inhibition zone (DIZ) (Candida parapsilosis): inactive | MIC (Staphylococcus aureus [11]): 50 µg/mL (≈ 168 µM) | MIC [12]: 25 µg/mL (≈ 83.8 µM) | MIC (Staphylococcus aureus [13]): 25 µg/mL (≈ 83.8 µM) | diameter of the inhibition zone (DIZ) (Escherichia coli [14]): inactive | MIC (Staphylococcus aureus [15]): 50 µg/mL (≈ 168 µM) | diameter of the inhibition zone (DIZ) (Candida albicans): inactive | zone of inhibition at 400 µg/disc (Enterococcus hirae): 25 mm | MIC [16]: 50 µg/mL (≈ 168 µM) | diameter of the inhibition zone (DIZ) (Escherichia coli [17]): inactive | MIC (Staphylococcus aureus [18]): 50 µg/mL (≈ 168 µM) | MIC [19]: 100 µg/mL (≈ 335 µM) | MIC (Bacillus cereus): 12.5 µg/mL (≈ 41.9 µM) | MIC (Staphylococcus aureus [20]): 50 µg/mL (≈ 168 µM) | MIC (Staphylococcus aureus [21]): 25 µg/mL (≈ 83.8 µM)
